Source: ChEMBL document CHEMBL5678798 (Clin Cancer Res, 2009)
Active and inactive are the calls of the source. No cut-off for these calls is given here.

Legend:
[1] = tested on: L-363; assay: Antiproliferative activity against human L-363 cells assessed as reduction in cell viability after 72 hrs by CellTiter-Glo assay; assay type: functional, cell-based; settings: L-363, 72 h
In short: (§1)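 Cells seeded in 96-well plates, left overnight at 37°C, then exposed to a range of test concentrations for 72 h. Viability read by CellTiter-Glo luminescence; IC50 from four-parameter curve fit. Lines kept at 37°C, 5% CO2, in recommended growth medium.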

[2] = Antiproliferative activity against human L-82 cells assessed as reduction in cell viability after 72 hrs by CellTiter-Glo assay; assay type: functional, cell-based; settings: L-82, 72 h; in short: as §1
[3] = tested on: COLO 205; assay: Induction of cell cycle arrest in human COLO 205 cells assessed as increase in cells accumulation at G1 phase at 0.03 to 10 uM incubated for 24 to 48 hrs by propidium iodide staining based flow cytometric analysis; assay type: functional; settings: dose 0.03-10 µM, time lower 24.0 hrs, time upper […]
In short: (§2)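 COLO 205, MCF-7 or NCI-H929 cells seeded in 96-well plates overnight at 37°C, then exposed to DMSO or increasing compound concentrations for 24 or 48 h. Fixed and stained with propidium iodide (Vindelov method), then analysed by flow cytometry for sub-G1, G1, S and G2-M fractions. Experiment repeated twice.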

[4] = tested on: COLO 205; assay: Induction of cell cycle arrest in human COLO 205 cells assessed as decrease in cells accumulation at S phase at 0.03 to 10 uM incubated for 24 to 48 hrs by propidium iodide staining based flow cytometric analysis; assay type: functional; settings: dose 0.03-10 µM, time lower 24.0 hrs, time upper […]; in short: as §2
[5] = tested on: COLO 205; assay: Induction of cell cycle arrest in human COLO 205 cells assessed as decrease in cells accumulation at G2/M phase at 0.03 to 10 uM incubated for 24 to 48 hrs by propidium iodide staining based flow cytometric analysis; assay type: functional; settings: dose 0.03-10 µM, time lower 24.0 hrs, time upper […]; in short: as §2
[6] = tested on: NCI-H929; assay: Induction of cell cycle arrest in human NCI-H929 cells assessed as increase in cells accumulation at G1 phase at 0.03 to 10 uM incubated for 24 to 48 hrs by propidium iodide staining based flow cytometric analysis; assay type: functional; settings: dose 0.03-10 µM, time lower 24.0 hrs, time upper […]; in short: as §2
[7] = tested on: NCI-H929; assay: Induction of cell cycle arrest in human NCI-H929 cells assessed as effect on sub-2N-DNA content at 0.03 to 10 uM incubated for 24 to 48 hrs by propidium iodide staining based flow cytometric analysis; assay type: functional; settings: dose 0.03-10 µM, time lower 24.0 hrs, time upper […]; in short: as §2
[8] = target: TGF-beta receptor type-1 (Homo sapiens, UniProt P36897); assay: Inhibition of ALK5 (unknown origin)
Chain of TGF-beta receptor type-1 (P36897 whole entry): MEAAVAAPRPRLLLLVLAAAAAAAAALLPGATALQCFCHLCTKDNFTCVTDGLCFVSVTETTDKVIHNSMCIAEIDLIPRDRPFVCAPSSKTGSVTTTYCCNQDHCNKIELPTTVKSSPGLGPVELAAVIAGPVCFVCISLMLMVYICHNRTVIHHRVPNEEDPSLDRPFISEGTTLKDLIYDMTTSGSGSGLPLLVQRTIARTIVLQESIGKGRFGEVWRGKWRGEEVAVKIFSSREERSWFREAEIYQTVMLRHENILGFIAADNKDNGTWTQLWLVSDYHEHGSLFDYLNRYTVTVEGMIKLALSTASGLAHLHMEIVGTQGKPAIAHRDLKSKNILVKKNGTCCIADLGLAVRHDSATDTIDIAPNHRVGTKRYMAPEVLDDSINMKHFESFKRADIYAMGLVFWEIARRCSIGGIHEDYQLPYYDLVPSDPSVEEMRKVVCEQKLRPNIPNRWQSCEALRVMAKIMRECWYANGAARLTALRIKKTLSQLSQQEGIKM

[9] = target: Aurora kinase A (Homo sapiens, UniProt O14965); assay: Inhibition of Aurora A (unknown origin)
In short: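 In-house kinase panel assay with conditions developed and optimized for this kinase. Aurora A was assayed in the presence of its accessory protein TPX2. IC50 was determined.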

[10] = target: Phosphatidylinositol 4,5-bisphosphate 3-kinase catalytic subunit alpha isoform (Homo sapiens, UniProt P42336); assay: Inhibition of PI3Kalpha (unknown origin)
[11] = target: Rho-associated protein kinase 1 (Homo sapiens, UniProt Q13464); assay: Inhibition of ROCK1 (unknown origin)
Chain of Rho-associated protein kinase 1 (Q13464 whole entry): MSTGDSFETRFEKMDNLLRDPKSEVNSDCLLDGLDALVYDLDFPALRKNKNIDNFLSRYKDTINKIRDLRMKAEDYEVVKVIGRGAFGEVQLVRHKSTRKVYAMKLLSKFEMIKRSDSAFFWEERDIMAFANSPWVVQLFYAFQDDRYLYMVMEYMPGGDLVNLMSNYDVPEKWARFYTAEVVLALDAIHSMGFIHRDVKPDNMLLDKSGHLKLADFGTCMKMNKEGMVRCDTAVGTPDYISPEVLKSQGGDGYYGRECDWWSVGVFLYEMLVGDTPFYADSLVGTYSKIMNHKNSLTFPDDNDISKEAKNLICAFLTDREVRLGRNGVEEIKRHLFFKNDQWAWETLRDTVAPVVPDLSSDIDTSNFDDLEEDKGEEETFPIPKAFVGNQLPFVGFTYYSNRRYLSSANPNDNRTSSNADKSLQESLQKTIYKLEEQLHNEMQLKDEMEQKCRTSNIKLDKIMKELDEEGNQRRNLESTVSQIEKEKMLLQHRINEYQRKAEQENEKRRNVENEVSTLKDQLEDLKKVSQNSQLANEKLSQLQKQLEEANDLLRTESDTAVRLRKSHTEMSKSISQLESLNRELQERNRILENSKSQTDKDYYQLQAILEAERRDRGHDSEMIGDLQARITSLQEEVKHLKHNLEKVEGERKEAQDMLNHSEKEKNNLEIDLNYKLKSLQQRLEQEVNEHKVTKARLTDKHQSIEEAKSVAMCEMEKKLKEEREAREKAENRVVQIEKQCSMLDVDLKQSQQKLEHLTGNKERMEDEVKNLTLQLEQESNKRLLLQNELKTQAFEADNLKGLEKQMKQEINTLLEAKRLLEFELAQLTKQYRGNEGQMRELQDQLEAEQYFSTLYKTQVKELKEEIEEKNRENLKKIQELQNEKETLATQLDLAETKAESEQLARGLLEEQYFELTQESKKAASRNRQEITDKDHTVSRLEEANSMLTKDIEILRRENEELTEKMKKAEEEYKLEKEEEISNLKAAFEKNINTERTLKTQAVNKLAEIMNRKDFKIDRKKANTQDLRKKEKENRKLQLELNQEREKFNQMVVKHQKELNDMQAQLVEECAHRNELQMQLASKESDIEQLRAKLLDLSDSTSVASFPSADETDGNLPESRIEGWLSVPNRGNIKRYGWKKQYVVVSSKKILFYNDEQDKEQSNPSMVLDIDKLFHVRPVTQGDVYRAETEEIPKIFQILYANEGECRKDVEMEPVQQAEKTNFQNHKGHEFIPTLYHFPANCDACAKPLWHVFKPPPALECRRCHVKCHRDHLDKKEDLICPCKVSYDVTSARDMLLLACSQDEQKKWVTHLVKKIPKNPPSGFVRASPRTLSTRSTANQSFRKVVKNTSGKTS

[12] = target: Serine/threonine-protein kinase SIK2 (Homo sapiens, UniProt Q9H0K1); assay: Inhibition of SIK2 (unknown origin)
[13] = target: NUAK family SNF1-like kinase 1 (Homo sapiens) (UniProt O60285); assay: Inhibition of N-terminal 6His-tagged recombinant human ARK5 (2 to end residues) expressed in baculovirus infected Sf21 cells at 0.3 uM by filter binding assay relative to control
In short: (§3)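 KinaseProfiler panel of 233 kinases: radiometric filter-binding activity assays with compound at 0.3 or 3 µmol/L. Read-out is percent inhibition.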

[14] = target: Serine/threonine-protein kinase BRSK1 (Homo sapiens) (UniProt Q8TDC3); assay: Inhibition of N-terminal 6His-tagged recombinant human BrSK1 (2 to end residues) expressed in baculovirus infected Sf21 cells at 0.3 uM by filter binding assay relative to control; in short: as §3
[15] = target: Dual specificity protein kinase CLK2 (Homo sapiens) (UniProt P49760); assay: Inhibition of N-terminal GST-tagged recombinant human CLK2 (138 to end residues) expressed in baculovirus infected Sf21 cells at 0.3 uM by filter binding assay relative to control
Chain of Dual specificity protein kinase CLK2 (Homo sapiens) (P49760 whole entry, looked up): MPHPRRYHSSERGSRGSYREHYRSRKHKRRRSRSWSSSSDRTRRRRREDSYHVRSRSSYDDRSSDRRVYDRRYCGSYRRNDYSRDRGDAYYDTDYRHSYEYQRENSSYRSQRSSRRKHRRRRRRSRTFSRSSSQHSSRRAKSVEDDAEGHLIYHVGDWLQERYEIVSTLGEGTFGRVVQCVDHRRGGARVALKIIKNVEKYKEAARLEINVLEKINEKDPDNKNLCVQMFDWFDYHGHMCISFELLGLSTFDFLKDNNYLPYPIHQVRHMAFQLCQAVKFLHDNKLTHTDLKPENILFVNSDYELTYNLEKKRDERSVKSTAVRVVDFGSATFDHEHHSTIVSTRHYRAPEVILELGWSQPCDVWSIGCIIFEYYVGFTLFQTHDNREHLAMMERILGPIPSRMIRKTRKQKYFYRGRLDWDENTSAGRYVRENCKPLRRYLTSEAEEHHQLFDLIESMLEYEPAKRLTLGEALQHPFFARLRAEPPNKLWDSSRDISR
In short: (§4)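 Outsourced single-concentration screen in a commercial panel of 233 protein kinases, run as radiometric filter-binding activity assays. Test agent was tested at 0.3 or 3 µmol/L, as given in each line, from a 10 mmol/L DMSO stock. Activity is expressed as percent inhibition relative to control.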

[16] = target: Serine/threonine-protein kinase DCLK2 (Homo sapiens) (UniProt Q8N568); assay: Inhibition of N-terminal 6His-tagged recombinant human DCAMKL2 (376 to end residues) expressed in baculovirus infected Sf21 cells at 3 uM by filter binding assay relative to control; in short: as §4
Chain of Serine/threonine-protein kinase DCLK2 (Homo sapiens) (Q8N568 whole entry): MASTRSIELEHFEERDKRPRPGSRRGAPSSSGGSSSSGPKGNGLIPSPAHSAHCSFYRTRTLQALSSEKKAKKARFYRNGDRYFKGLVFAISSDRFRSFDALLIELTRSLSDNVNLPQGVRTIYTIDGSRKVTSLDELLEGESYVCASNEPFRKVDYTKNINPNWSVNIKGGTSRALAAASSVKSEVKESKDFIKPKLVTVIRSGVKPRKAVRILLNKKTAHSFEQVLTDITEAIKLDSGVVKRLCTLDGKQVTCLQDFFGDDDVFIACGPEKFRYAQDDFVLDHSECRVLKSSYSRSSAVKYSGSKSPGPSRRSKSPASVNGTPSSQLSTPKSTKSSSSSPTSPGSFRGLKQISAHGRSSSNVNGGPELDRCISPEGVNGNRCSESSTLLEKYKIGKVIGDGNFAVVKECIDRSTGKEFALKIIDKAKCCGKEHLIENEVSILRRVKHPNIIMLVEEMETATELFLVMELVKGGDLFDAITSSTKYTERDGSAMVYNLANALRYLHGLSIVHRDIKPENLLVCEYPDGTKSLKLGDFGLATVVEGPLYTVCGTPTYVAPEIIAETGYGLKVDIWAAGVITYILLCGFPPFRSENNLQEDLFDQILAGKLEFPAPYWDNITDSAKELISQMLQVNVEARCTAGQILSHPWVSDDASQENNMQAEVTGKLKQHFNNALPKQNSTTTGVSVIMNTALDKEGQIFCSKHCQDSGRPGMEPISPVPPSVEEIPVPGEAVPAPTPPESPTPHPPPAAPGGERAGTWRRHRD

[17] = target: Dual specificity tyrosine-phosphorylation-regulated kinase 2 (Homo sapiens) (UniProt Q92630); assay: Inhibition of 6His-tagged recombinant full-length human DYRK2 expressed in baculovirus infected Sf21 cells at 3 uM by filter binding assay relative to control; in short: as §3
Chain of Dual specificity tyrosine-phosphorylation-regulated kinase 2 (Homo sapiens) (Q92630 whole entry): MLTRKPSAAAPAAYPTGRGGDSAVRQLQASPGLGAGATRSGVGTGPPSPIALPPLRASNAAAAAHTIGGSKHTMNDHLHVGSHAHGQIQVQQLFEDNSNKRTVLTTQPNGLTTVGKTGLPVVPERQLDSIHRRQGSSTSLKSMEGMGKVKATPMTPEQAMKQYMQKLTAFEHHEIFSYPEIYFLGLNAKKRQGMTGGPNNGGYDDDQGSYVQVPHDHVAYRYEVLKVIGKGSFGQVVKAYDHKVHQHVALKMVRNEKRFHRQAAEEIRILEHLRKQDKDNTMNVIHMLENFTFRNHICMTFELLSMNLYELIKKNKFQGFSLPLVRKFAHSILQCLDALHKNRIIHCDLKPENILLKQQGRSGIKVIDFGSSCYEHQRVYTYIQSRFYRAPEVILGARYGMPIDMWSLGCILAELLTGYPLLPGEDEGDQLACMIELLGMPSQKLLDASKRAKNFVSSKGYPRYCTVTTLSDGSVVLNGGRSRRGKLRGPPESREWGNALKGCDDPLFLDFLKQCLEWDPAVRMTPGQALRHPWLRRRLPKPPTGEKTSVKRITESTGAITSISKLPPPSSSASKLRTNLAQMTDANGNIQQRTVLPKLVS

[18] = species: Homo sapiens; assay: Inhibition of N-terminal GST-tagged recombinant human MAPK1 expressed in Escherichia coli at 3 uM by filter binding assay relative to control; in short: as §4
[19] = target: Dual specificity mitogen-activated protein kinase kinase 6 (Homo sapiens) (UniProt P52564); assay: Inhibition of N-terminal maltose binding protein-tagged human MKK6 (4 to end residues) expressed in Escherichia coli at 3 uM by filter binding assay relative to control
Chain of Dual specificity mitogen-activated protein kinase kinase 6 (Homo sapiens) (P52564 whole entry): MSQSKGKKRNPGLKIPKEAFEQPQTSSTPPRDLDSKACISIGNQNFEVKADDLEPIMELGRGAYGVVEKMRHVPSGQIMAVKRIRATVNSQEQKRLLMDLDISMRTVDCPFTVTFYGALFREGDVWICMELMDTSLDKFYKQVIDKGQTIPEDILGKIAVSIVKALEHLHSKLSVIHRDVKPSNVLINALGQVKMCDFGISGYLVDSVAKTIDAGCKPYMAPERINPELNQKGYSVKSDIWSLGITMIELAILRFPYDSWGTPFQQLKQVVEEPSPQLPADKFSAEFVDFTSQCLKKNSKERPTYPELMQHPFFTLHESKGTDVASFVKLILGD

[20] = target: MAP kinase-interacting serine/threonine-protein kinase 2 (Homo sapiens) (UniProt Q9HBH9); assay: Inhibition of N-terminal 6His-tagged recombinant human full-length Mnk2 expressed in baculovirus infected Sf21 cells at 3 uM by filter binding assay relative to control; in short: as §4
[21] = target: Serine/threonine-protein kinase Nek3 (Homo sapiens) (UniProt P51956); assay: Inhibition of N-terminal 6His-tagged recombinant full length human NEK3 expressed in baculovirus infected Sf21 cells at 3 uM by filter binding assay relative to control; in short: as §3
[22] = target: Serine/threonine-protein kinase D1 (Homo sapiens) (UniProt Q15139); assay: Inhibition of N-terminal His6-tagged recombinant full-length human PKCmu expressed in Sf21 cells at 3 uM by filter binding assay relative to control; in short: as §4
[23] = target: Serine/threonine-protein kinase TBK1 (Homo sapiens) (UniProt Q9UHD2); assay: Inhibition of N-terminal His6-tagged recombinant full-length human TBK1 expressed in baculovirus infected Sf21 cells at 3 uM by filter binding assay relative to control; in short: as §4
Chain of Serine/threonine-protein kinase TBK1 (Homo sapiens) (Q9UHD2 whole entry): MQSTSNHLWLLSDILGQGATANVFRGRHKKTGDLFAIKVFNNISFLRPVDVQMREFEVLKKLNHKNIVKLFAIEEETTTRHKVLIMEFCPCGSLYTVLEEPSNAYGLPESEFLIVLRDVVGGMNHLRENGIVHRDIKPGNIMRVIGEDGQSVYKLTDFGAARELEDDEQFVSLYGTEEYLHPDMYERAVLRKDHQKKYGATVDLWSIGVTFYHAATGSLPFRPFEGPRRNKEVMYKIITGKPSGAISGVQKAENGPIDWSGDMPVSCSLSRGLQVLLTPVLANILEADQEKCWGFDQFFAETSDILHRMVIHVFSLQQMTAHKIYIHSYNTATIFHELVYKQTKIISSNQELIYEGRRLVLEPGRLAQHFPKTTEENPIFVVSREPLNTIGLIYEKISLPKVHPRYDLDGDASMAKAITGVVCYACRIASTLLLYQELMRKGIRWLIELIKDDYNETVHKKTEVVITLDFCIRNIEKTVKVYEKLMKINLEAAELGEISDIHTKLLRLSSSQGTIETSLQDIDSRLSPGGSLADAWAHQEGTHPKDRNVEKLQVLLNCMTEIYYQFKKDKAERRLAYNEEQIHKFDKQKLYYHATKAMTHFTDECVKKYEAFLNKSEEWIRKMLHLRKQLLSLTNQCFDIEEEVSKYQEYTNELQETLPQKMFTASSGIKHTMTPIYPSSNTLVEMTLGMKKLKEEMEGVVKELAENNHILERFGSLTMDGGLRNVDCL

[24] = target: High affinity nerve growth factor receptor (Homo sapiens, UniProt P04629); assay: Inhibition of N-terminal His6-tagged recombinant human TrkA (440 to end residues) expressed in baculovirus infected Sf21 cells by filter binding assay
[25] = target: Insulin receptor (Mus musculus) (UniProt P15208); settings: CD-1, dose 10-60 mg/kg, route po, time 242.0 min

CCc1cc(Nc2nccc(-c3c(-c4ccc(OC)c(C(=O)Nc5c(F)cccc5F)c4)nc4ccccn34)n2)c(OC)cc1N1CCC(N2CCN(S(C)(=O)=O)CC2)CC1
IC50 [1]: 0.165 µM | IC50 [2]: > 30 µM | Activity [3]: Active | Activity [4]: Active | Activity [5]: Active | Activity [6]: Active | Activity [7]: inactive | IC50 [8]: > 10 µM | IC50 [9]: > 8 µM | IC50 [10]: > 10 µM | IC50 [11]: > 10 µM | IC50 [12]: > 10 µM | inhibition [13]: 4% | inhibition [14]: 0% | inhibition [15]: 0% | inhibition [16]: 0% | inhibition [17]: -8% | inhibition [18]: -10% | inhibition [19]: 0% | inhibition [20]: 24% | inhibition [21]: 16% | inhibition [22]: 1% | inhibition [23]: 22% | IC50 [24]: 0.701 µM | inhibition [25]: inactive
